Tests used:
[1] = tested on: U251 cells; experiment: PIKfyve-related vacuolization, brightfield microscopy of U251 cells; assay type: cell-based, human; settings: high concentrations
Outline: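 U251 cells plated at 25,000 cells/well, attached overnight, then treated for 24 h in DMSO (final 0.1%). Vacuolization observed by brightfield microscopy.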

[2] = tested on: L444P/L444P Gaucher patient fibroblasts; experiment: Nuclear stain cell toxicity/viability; assay type: cell-based, human; settings: 72 h, 2.5 µM A16 / 10 µM A18
Outline: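 Toxicity by nuclear stains: fibroblasts at 10,000 cells/well, attached overnight, then treated for 72 h in DMSO (final 0.1%). Stained with Hoechst and SYTOX Orange per the manufacturer's instructions.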

[3] = tested on: L444P/L444P Gaucher patient fibroblasts; experiment: CellTiter-Glo ATP-based viability assay, patient fibroblasts; assay type: cell-based, human; settings: 72 h
Outline: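 Viability by ATP content: fibroblasts seeded at 10,000 cells/well, attached overnight, then treated for 72 h in DMSO (final 0.1%). CellTiter-Glo added per the manufacturer's instructions; luminescence-based ATP read-out.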

[4] = tested on: ISR and KEGG lysosome pathway genes; assay type: cell-based, human; settings: L444P fibroblasts, 24 h; A16 500 nM, A18 1 µM, Apilimod 50 nM
[5] = tested on: L444P/L444P GCase; experiment: GCase lysed cell assay; assay type: cell-based, human; settings: L444P/L444P fibroblasts, 72 h; for improvement of GCase activity, compound alone: individual treatment (Fig. 5B)
[6] = molecular target: isolated recombinant PIKfyve (Homo sapiens, UniProt Q9Y2I7); experiment: DiscoveRX KINOMEScan for PIKfyve; assay type: binding
isolated recombinant PIKfyve, sequence (Q9Y2I7 whole entry): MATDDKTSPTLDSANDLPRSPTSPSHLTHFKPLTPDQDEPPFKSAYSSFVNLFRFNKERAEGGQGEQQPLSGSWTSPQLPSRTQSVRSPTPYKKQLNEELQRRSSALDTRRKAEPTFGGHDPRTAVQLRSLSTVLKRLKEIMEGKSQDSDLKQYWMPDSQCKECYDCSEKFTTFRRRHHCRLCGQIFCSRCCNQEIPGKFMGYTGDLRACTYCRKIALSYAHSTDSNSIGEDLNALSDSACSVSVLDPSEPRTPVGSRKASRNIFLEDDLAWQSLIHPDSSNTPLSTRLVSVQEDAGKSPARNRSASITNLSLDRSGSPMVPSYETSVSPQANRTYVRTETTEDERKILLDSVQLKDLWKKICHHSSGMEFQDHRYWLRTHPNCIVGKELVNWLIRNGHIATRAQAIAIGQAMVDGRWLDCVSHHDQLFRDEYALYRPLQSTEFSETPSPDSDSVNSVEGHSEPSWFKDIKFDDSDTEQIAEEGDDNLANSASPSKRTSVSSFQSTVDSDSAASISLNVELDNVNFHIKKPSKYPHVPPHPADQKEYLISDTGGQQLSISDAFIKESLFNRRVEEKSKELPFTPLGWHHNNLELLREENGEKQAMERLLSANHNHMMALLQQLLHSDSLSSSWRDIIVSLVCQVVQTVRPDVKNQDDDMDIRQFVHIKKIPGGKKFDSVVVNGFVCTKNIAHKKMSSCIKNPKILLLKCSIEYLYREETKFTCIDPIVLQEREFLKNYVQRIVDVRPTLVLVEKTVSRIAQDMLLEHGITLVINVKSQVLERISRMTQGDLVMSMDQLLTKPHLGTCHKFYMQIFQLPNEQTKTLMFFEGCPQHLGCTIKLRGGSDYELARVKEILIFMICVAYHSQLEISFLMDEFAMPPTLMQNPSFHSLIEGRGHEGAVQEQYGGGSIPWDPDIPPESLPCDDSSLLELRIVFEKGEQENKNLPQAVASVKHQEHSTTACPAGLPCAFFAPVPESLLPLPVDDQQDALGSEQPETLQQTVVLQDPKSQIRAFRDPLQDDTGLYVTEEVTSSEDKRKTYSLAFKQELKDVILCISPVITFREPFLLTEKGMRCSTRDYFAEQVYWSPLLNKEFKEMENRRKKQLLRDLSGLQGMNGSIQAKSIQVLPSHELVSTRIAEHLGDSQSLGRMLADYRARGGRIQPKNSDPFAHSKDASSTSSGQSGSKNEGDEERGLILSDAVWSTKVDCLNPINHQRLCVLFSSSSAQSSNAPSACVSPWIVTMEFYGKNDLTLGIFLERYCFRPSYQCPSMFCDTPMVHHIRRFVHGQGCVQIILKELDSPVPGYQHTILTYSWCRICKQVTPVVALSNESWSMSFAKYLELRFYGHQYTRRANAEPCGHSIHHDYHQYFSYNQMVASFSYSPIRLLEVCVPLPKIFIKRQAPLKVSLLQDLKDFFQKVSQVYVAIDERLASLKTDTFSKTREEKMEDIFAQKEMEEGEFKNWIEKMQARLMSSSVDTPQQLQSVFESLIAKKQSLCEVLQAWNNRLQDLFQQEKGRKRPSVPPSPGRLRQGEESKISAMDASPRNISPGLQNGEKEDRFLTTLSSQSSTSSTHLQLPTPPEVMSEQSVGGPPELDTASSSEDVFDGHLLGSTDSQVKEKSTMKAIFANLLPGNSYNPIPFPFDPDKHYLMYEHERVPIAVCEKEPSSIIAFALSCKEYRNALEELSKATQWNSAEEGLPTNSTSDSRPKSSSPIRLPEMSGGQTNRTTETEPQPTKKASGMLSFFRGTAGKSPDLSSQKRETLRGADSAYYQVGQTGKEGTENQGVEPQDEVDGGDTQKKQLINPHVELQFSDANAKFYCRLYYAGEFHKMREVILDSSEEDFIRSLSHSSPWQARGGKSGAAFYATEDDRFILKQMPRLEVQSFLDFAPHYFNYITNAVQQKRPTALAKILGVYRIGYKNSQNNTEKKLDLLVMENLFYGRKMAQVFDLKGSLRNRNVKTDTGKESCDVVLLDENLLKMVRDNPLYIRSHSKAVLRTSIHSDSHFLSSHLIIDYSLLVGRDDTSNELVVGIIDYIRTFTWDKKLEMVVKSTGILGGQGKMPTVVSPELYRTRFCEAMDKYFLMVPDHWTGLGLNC

[7] = placebo-controlled trials; cited from earlier work
[8] = tested on: integrated stress response (eIF2B); settings: read-out: IC50 (reversal of ISR effects); cited from earlier work

In the case of `Ic1ccc(Nc2nc(NCCN3CCOCC3)nc(N3CCOCC3)n2)cc1` [A18], the vacuolization phenotype [1] is reported as “vacuolization phenotype”, the “cell toxicity (Hoechst and Sytox Orange staining)” value [2] is reported as “minimal cell toxicity” and the “cell viability (CellTiter-Glo ATP-based)” value [3] is reported as “above vehicle treatment”. For the same compound, the “ISR activation by RNAseq-based transcriptional changes” value [4] was “do not see RNAseq-based transcriptional changes”.

In the case of `c1ccc2c(-c3nn4c(-c5ccncc5)nnc4s3)c[nH]c2c1` [A16], the vacuolization phenotype [1] is reported as “vacuolization phenotype”, the “cell toxicity (Hoechst and Sytox Orange staining)” value [2] is reported as “minimal cell toxicity” and the “increase of GCase activity, cotreatment with ISRIB (observed)” value ([5]; A16 + ISRIB (Fig. 5B)) is reported as ~ 100%. The “improvement of GCase activity, compound alone” value [5] was ~ 70%, the “cell viability (CellTiter-Glo ATP-based)” value [3] was “above vehicle treatment” and the “ISR activation by RNAseq-based transcriptional changes” value [4] was “do not see RNAseq-based transcriptional changes”. The Kd [6] was < 0.17 nM.

For `Cc1cccc(/C=N/Nc2cc(N3CCOCC3)nc(OCCc3ccccn3)n2)c1` [Apilimod], the “ISR activation by RNAseq-based transcriptional changes” value [4] is listed as “do not see RNAseq-based transcriptional changes”, the “efficacy in autoimmune disorders (Crohn's Disease, Rheumatoid Arthritis)” value [7] is listed as “failed to show any efficacy” and the “safety and pharmacokinetic profiles” value [7] is listed as “favorable safety and pharmacokinetic profiles”.

For `O=C(COc1ccc(Cl)cc1)NC1CCC(NC(=O)COc2ccc(Cl)cc2)CC1` (stereo not shown) [ISRIB, reference compound], the IC50 [8] is listed as 5 nM and the “improvement of GCase activity, compound alone” value [5] is listed as ~ 10%.
